From ChEMBL document CHEMBL1142080, “In vitro activities of amphotericin B, caspofungin, itraconazole, posaconazole, and voriconazole against 45 clinical isolates of zygomycetes: comparison of CLSI M38-A, Sensititre YeastOne, and the Etest” (2007)
In brackets after ≈: the same amount, converted by molar mass.

Assays:
Assay type in all cases: functional
Mucor [1] = experiment: Antifungal activity against Mucor spp after 24 hrs
In short: (§1)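 Broth microdilution per CLSI M38-A, with plates incubated at 35°C and read at 24 and 48 h. Final well concentrations were 0.03 to 16 µg/ml for four agents and 0.250 to 256 µg/ml for the echinocandin. The MIC was the lowest concentration giving complete growth inhibition (MIC-0). For the echinocandin, the MEC was also read as the lowest concentration showing abnormal growth. QC strains were A. flavus ATCC 204304 and A. fumigatus ATCC 204305.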

Absidia [2] = experiment: Antifungal activity against Absidia spp after 48 hrs; in short: as §1
Syncephalastrum [3] = experiment: Antifungal activity against Syncephalastrum spp after 48 hrs; in short: as §1
Rhizomucor [4] = experiment: Antifungal activity against Rhizomucor spp after 24 hrs; in short: as §1
Rhizomucor [5] = experiment: Antifungal activity against Rhizomucor spp after 48 hrs; in short: as §1
Cunninghamella [6] = experiment: Antifungal activity against Cunninghamella spp after 48 hrs; in short: as §1
Absidia [7] = experiment: Antifungal activity against Absidia spp after 24 hrs; in short: as §1
Rhizopus [8] = experiment: Antifungal activity against Rhizopus spp after 24 hrs; in short: as §1
Syncephalastrum [9] = experiment: Antifungal activity against Syncephalastrum spp after 24 hrs; in short: as §1
Mucor [10] = experiment: Antifungal activity against Mucor spp after 48 hrs; in short: as §1
Cunninghamella [11] = experiment: Antifungal activity against Cunninghamella spp after 24 hrs; in short: as §1
Rhizopus [12] = experiment: Antifungal activity against Rhizopus spp after 48 hrs; in short: as §1

Compound	MIC50 (Mucor [1]) [µg/mL]	MIC90 (Mucor [1]) [µg/mL]	MIC50 (Absidia [2]) [µg/mL]	MIC90 (Absidia [2]) [µg/mL]	MIC50 (Syncephalastrum [3]) [µg/mL]	MIC90 (Syncephalastrum [3]) [µg/mL]	MIC50 (Rhizomucor [4]) [µg/mL]	MIC90 (Rhizomucor [4]) [µg/mL]	MIC50 (Rhizomucor [5]) [µg/mL]	MIC90 (Rhizomucor [5]) [µg/mL]	MIC50 (Cunninghamella [6]) [µg/mL]	MIC90 (Cunninghamella [6]) [µg/mL]	MIC50 (Absidia [7]) [µg/mL]	MIC90 (Absidia [7]) [µg/mL]	MIC50 (Rhizopus [8]) [µg/mL]	MIC90 (Rhizopus [8]) [µg/mL]	MIC50 (Syncephalastrum [9]) [µg/mL]	MIC90 (Syncephalastrum [9]) [µg/mL]	MIC50 (Mucor [10]) [µg/mL]	MIC90 (Mucor [10]) [µg/mL]	other results
C[C@@H]1[C@H](O)[C@@H](C)/C=C/C=C/C=C/C=C/C=C/C=C/C=C/[C@H](O[C@@H]2O[C@H](C)[C@@H](O)[C@H](N)[C@@H]2O)C[C@@H]2O[C@](O)(C[C@@H](O)C[C@@H](O)[C@H](O)CC[C@@H](O)C[C@@H](O)CC(=O)O[C@H]1C)C[C@H](O)[C@H]2C(=O)O [AMPHOTERICIN B]	1 (≈ 1.08 µM)	1 (≈ 1.08 µM)	0.5 (≈ 0.541 µM)	4 (≈ 4.33 µM)	0.125 (≈ 0.135 µM)	2 (≈ 2.16 µM)	1 (≈ 1.08 µM)	1 (≈ 1.08 µM)	1 (≈ 1.08 µM)	1 (≈ 1.08 µM)	2 (≈ 2.16 µM)	> 16	1 (≈ 1.08 µM)	4 (≈ 4.33 µM)	1 (≈ 1.08 µM)	2 (≈ 2.16 µM)	0.125 (≈ 0.135 µM)	1 (≈ 1.08 µM)	1 (≈ 1.08 µM)	2 (≈ 2.16 µM)	MIC50 (Cunninghamella [11]): 2 µg/mL (≈ 2.16 µM); MIC90 (Cunninghamella [11]): 4 µg/mL (≈ 4.33 µM); MIC50 (Rhizopus [12]): 1 µg/mL (≈ 1.08 µM); MIC90 (Rhizopus [12]): 2 µg/mL (≈ 2.16 µM)
CC[C@H](C)C[C@H](C)CCCCCCCCC(=O)N[C@H]1C[C@@H](O)[C@@H](NCCN)NC(=O)[C@@H]2[C@@H](O)CCN2C(=O)[C@H]([C@H](O)CCN)NC(=O)[C@H]([C@H](O)[C@@H](O)c2ccc(O)cc2)NC(=O)[C@@H]2C[C@@H](O)CN2C(=O)[C@H]([C@@H](C)O)NC1=O [CASPOFUNGIN]	256 (≈ 234 µM)	> 256	> 256	> 256	256 (≈ 234 µM)	> 256	256 (≈ 234 µM)	256 (≈ 234 µM)	> 256	> 256	256 (≈ 234 µM)	> 256	256 (≈ 234 µM)	> 256	> 256	> 256	256 (≈ 234 µM)	> 256	> 256	> 256	minimal effective concentration (Mucor [1]; read-out: MEC): 128 µg/mL; minimal effective concentration (Absidia [2]; read-out: MEC): 256 µg/mL; minimal effective concentration (Syncephalastrum [3]; read-out: MEC): > 256 µg/mL; minimal effective concentration (Rhizomucor [4]; read-out: MEC): 32 µg/mL; minimal effective concentration (Rhizomucor [5]; read-out: MEC): 64 µg/mL; minimal effective concentration (Cunninghamella [6]; read-out: MEC): 128 µg/mL; minimal effective concentration (Absidia [7]; read-out: MEC): 64 µg/mL; minimal effective concentration (Rhizopus [8]; read-out: MEC): 128 µg/mL; minimal effective concentration (Syncephalastrum [9]; read-out: MEC): 8 µg/mL; MIC50 (Cunninghamella [11]): 256 µg/mL (≈ 234 µM); MIC90 (Cunninghamella [11]): > 256 µg/mL; minimal effective concentration (Cunninghamella [11]; read-out: MEC): 128 µg/mL; MIC50 (Rhizopus [12]): > 256 µg/mL; MIC90 (Rhizopus [12]): > 256 µg/mL; minimal effective concentration (Rhizopus [12]; read-out: MEC): 256 µg/mL
CC[C@@H]([C@H](C)O)n1ncn(-c2ccc(N3CCN(c4ccc(OC[C@@H]5CO[C@@](Cn6cncn6)(c6ccc(F)cc6F)C5)cc4)CC3)cc2)c1=O [POSACONAZOLE]	0.5 (≈ 0.713 µM)	2 (≈ 2.85 µM)	0.5 (≈ 0.713 µM)	> 16	0.5 (≈ 0.713 µM)	0.5 (≈ 0.713 µM)	0.5 (≈ 0.713 µM)	0.5 (≈ 0.713 µM)	2 (≈ 2.85 µM)	2 (≈ 2.85 µM)	0.5 (≈ 0.713 µM)	0.5 (≈ 0.713 µM)	0.5 (≈ 0.713 µM)	1 (≈ 1.43 µM)	0.5 (≈ 0.713 µM)	0.5 (≈ 0.713 µM)	0.25 (≈ 0.357 µM)	0.5 (≈ 0.713 µM)	0.5 (≈ 0.713 µM)	2 (≈ 2.85 µM)	MIC50 (Cunninghamella [11]): 0.5 µg/mL (≈ 0.713 µM); MIC90 (Cunninghamella [11]): 0.5 µg/mL (≈ 0.713 µM); MIC50 (Rhizopus [12]): 0.5 µg/mL (≈ 0.713 µM); MIC90 (Rhizopus [12]): 1 µg/mL (≈ 1.43 µM)
CCC(C)n1ncn(-c2ccc(N3CCN(c4ccc(OCC5COC(Cn6cncn6)(c6ccc(Cl)cc6Cl)O5)cc4)CC3)cc2)c1=O (stereo unspecified) [ITRACONAZOLE]	1 (≈ 1.42 µM)	> 16	1 (≈ 1.42 µM)	> 16	1 (≈ 1.42 µM)	8 (≈ 11.3 µM)	2 (≈ 2.83 µM)	2 (≈ 2.83 µM)	> 16	> 16	1 (≈ 1.42 µM)	4 (≈ 5.67 µM)	1 (≈ 1.42 µM)	> 16	1 (≈ 1.42 µM)	> 16	1 (≈ 1.42 µM)	1 (≈ 1.42 µM)	4 (≈ 5.67 µM)	> 16	MIC50 (Cunninghamella [11]): 1 µg/mL (≈ 1.42 µM); MIC90 (Cunninghamella [11]): 4 µg/mL (≈ 5.67 µM); MIC50 (Rhizopus [12]): 4 µg/mL (≈ 5.67 µM); MIC90 (Rhizopus [12]): > 16 µg/mL
C[C@@H](c1ncncc1F)[C@](O)(Cn1cncn1)c1ccc(F)cc1F [VORICONAZOLE]	> 16	> 16	> 16	> 16	> 16	> 16	16 (≈ 45.8 µM)	16 (≈ 45.8 µM)	> 16	> 16	> 16	> 16	> 16	> 16	16 (≈ 45.8 µM)	16 (≈ 45.8 µM)	4 (≈ 11.5 µM)	> 16	> 16	> 16	MIC50 (Cunninghamella [11]): > 16 µg/mL; MIC90 (Cunninghamella [11]): > 16 µg/mL; MIC50 (Rhizopus [12]): 16 µg/mL (≈ 45.8 µM); MIC90 (Rhizopus [12]): > 16 µg/mL
